Data set [1] is described as follows: Prevention of vesicular membrane trafficking in Sprague-Dawley rat neurons assessed as inhibition of amyloid beta oligomer binding to […] receptor at 10 uM pretreated with compounds followed by amyloid beta oligomer challenge and measured after 1 hr by ELISA relative to control. To be noted: Neuron. In kind it is functional. A general note: An ELISA detects its analyte on a solid surface through an enzyme-linked reagent.

Data set [2] is described as follows: Cognitive enhancing effect in non-transgenic mouse assessed as swimming length measured after 2 day by Morris Water maze method (reference value: 2666 +/-294 cm). It counts as ADME. As to conditions: buffer, 48 h.
In data set [3] the target is Sigma intracellular receptor 2 (Homo sapiens, UniProt Q5BJF2). As to the kind of experiment: Binding affinity to Sigma 2-receptor (unknown origin).
Data set [4] is described as follows: Cognitive enhancing effect in non-transgenic mouse assessed as swimming length measured after 4 days by Morris Water maze method (reference value: 1797 +/-219 cm). In kind it is ADME. To be noted: buffer, 96 h, time 4 day.
A further data set concerns Mus musculus. As to the kind of experiment: Induction of amyloid beta oligomer release in interstitial brain fluid in iv dosed transgenic hAPP Swe/Ldn mouse. It counts as functional, organism-based. In outline: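 Compound given intravenously to live transgenic mice. Microelectrodes coated with antibodies to total Aβ or to Aβ oligomers were inserted into the brain, and soluble Aβ in interstitial fluid was measured minute by minute.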

Data set [5] can be described thus: Reversal of amyloid beta oligomer-induced vesicular membrane trafficking in Sprague-Dawley rat neurons at 1 uM pretreated with amyloid beta oligomer for 1 hr followed by compound treatment by ELISA relative to control. In kind it is functional. As to conditions: Neuron.
In data set [6] the target is Voltage-gated inwardly rectifying potassium channel KCNH2 (Homo sapiens, UniProt Q12809).
Data set [7] can be described thus: Unbound brain-to-plasma concentration ratio measured after 24 hrs. In kind it is ADME, cell-free. To be noted: brain and plasma, read-out: K(p,uu,brain).
A short description of data set [8]: Efflux ratio of apparent permeability from basolateral to apical membrane over apical to basolateral membrane in human Caco2 cells. As to conditions: Caco-2. In kind it is ADME, cell-based. A general note: Caco-2 cells form a polarised layer with tight junctions and transporters.
A further data set deals with N2a. As to the kind of experiment: Anti-synaptotoxic activity against mouse Neuro-2a cells assessed as inhibition of amyloid beta (1 to 42)-induced cytotoxicity by MTT-based Trafficking assay. In kind it is functional. (In general: Formazan colour is commonly taken as a measure of viable cells.)
A short description of data set [9]: Free drug level in plasma. In kind it is ADME, cell-free.
The nature of data set [10]: Cognitive enhancing effect in transgenic hAPP Swe/Ldn mouse assessed as swimming length measured after 1 day by Morris Water maze method (reference value: 3518 +/-138 cm). As to conditions: buffer, 24 h. In kind it is ADME.
A short description of data set [11]: Cognitive enhancing effect in transgenic hAPP Swe/Ldn mouse assessed as swimming length measured after 3 days by Morris Water maze method (reference value: 2854 +/-267 cm). In kind it is ADME. To be noted: buffer, 72 h, time 3 day.
Data set [12] in a line: Prevention of vesicular membrane trafficking in Sprague-Dawley rat neurons assessed as inhibition of amyloid beta oligomer binding to […] receptor pretreated with compounds followed by amyloid beta oligomer challenge and measured after 1 hr by ELISA. In kind it is functional, tissue-based. To be noted: neuron.
Data set [13] can be described thus: Ratio of AUC in Brain to AUC in plasma. It counts as ADME, cell-free. As to conditions: brain and plasma; read-out: Ratio AUC.
Data set [14] is described as follows: Ratio of drug level in brain to plasma measured after 24 hrs. In kind it is ADME, cell-free. As to conditions: brain and plasma, read-out: BPR.
The nature of data set [15]: Cognitive enhancing effect in transgenic hAPP Swe/Ldn mouse assessed as restoration of freezing time measured by Contextual fear conditioning test (reference value: 32 +/-6%). In kind it is ADME.
Data set [16] in a line: Free drug level in brain. It counts as ADME, tissue-based.
The nature of data set [17]: Cognitive enhancing effect in non-transgenic mouse assessed as swimming length measured after 1 day by Morris Water maze method (reference value: 3791 +/-150 cm). In kind it is ADME. As to conditions: buffer, 24 h.
The nature of data set [18]: Cognitive enhancing effect in non-transgenic mouse assessed as restoration of freezing time measured by Contextual fear conditioning test (reference value: 52 +/-5%). In kind it is ADME.
Data set [19] is described as follows: Reversal of amyloid beta oligomer-induced vesicular membrane trafficking in Sprague-Dawley rat neurons pretreated with amyloid beta oligomer for 1 hr followed by compound treatment by ELISA. As to conditions: neuron. In kind it is functional, tissue-based.
The nature of data set [20]: Half life in mouse liver microsomes. It counts as ADME, Microsome.
The nature of data set [21]: Improvement in learning and spatial memory in transgenic hAPP Swe/Ldn mouse assessed as spontaneous alteration measured by Y-maze method (reference value: 56.1 +/-2.8%). It counts as ADME.
The nature of data set [22]: Cognitive enhancing effect in transgenic hAPP Swe/Ldn mouse assessed as swimming length measured after 4 days by Morris Water maze method (reference value: 2426 +/-287 cm). In kind it is ADME. To be noted: buffer, 96 h, time 4 day.
Data set [23] is described as follows: Cognitive enhancing effect in transgenic hAPP Swe/Ldn mouse assessed as swimming length measured after 2 day by Morris Water maze method (reference value: 3252 +/-329 cm). It counts as ADME. As to conditions: buffer, 48 h.
Data set [24] in a line: Cognitive enhancing effect in non-transgenic mouse assessed as swimming length measured after 3 days by Morris Water maze method (reference value: 2173 +/-213 cm). It counts as ADME. As to conditions: buffer, 72 h, time 3 day.
The nature of data set [25]: Improvement in learning and spatial memory in non-transgenic mouse assessed as spontaneous alteration measured by Y-maze method (reference value: 62.6 +/-3.7%). In kind it is ADME.

The source made the active and inactive calls. The rule behind the calls is not given here.

Sigma intracellular receptor 2, sequence (Q5BJF2 whole entry): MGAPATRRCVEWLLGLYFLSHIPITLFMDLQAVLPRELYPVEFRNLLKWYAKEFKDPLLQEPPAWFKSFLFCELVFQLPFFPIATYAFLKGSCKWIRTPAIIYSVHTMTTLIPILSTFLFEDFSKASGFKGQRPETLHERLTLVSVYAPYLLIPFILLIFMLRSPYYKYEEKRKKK
Voltage-gated inwardly rectifying potassium channel KCNH2, sequence (Q12809 whole entry): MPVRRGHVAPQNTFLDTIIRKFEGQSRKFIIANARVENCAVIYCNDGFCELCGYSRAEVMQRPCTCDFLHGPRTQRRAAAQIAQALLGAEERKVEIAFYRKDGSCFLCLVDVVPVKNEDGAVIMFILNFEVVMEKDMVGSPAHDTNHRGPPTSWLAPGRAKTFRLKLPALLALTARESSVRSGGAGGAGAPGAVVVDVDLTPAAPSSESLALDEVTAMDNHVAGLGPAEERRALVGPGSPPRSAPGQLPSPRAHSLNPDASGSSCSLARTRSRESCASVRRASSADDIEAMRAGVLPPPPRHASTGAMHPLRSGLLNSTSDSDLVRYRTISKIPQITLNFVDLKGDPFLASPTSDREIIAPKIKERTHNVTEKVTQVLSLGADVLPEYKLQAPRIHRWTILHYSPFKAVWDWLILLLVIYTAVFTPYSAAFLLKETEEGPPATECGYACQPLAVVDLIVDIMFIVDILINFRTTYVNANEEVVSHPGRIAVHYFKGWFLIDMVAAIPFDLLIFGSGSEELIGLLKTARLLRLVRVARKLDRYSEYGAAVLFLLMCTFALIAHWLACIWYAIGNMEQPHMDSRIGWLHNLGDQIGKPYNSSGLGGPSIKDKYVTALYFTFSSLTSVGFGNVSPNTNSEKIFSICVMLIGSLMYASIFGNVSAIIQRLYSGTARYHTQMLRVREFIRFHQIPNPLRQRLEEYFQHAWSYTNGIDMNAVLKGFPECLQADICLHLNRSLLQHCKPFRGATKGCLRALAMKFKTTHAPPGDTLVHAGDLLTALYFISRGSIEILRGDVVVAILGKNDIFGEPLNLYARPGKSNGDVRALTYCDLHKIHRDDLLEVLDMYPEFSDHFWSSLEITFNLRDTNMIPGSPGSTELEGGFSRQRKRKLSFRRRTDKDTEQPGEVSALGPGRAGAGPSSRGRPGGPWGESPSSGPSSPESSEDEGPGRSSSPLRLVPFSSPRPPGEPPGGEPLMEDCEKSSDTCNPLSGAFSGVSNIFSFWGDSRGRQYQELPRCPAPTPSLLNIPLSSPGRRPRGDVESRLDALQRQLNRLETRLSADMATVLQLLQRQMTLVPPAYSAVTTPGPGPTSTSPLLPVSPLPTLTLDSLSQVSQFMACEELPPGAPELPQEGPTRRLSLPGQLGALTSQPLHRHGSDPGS

As usually defined, the inhibition is the share of the control response that was lost under treatment. The Ki is a dissociation constant, usually derived from enzyme kinetics or from competition with a known ligand. Read a low Ki as a stronger hold on the target. As a reminder, the EC50 is the concentration at which the effect is half-maximal. One may read the efflux ratio as the permeability from basolateral to apical divided by that in the opposite direction, in the common usage. What is called fraction unbound is free concentration divided by total concentration. As usually defined, the half-life is how long it takes for the measured level to halve. A low value points to fast loss. With `CC(C)(C)Oc1cc(CCC(C)(C)N2Cc3ccc(S(C)(=O)=O)cc3C2)ccc1O`, in data set [1], the inhibition at 10 µM came to 71%. In addition, the Activity in [2] came out at 2739 cm; in [4], 2008 cm; with N2a, 0.31 µM; in data set [10], 3230 cm; in data set [11], 1987 cm; in data set [15], 45%. For the same molecule, the Activity in data set [17] was determined as 3317 cm; in [18], 51%; in data set [21], 58.5%; in [22] it was 1611 cm; in data set [23] it was 2332 cm; in data set [24], 2262 cm. The Activity in data set [25] came to 65.3%. Also, the affinity in [3] corresponds to a Ki of 8.5 nM. In addition, in the data set with Mus musculus, the outcome was Active. Also, the inhibition at 1 µM in data set [5] amounted to 88%. Moreover, the EC50 in data set [6] came to 26000 nM; in data set [12], 6800 nM; in [19] it was 358 nM. Further, the Kp uu at 24 h in data set [7] was found to be 6.75. The efflux ratio in data set [8] was 0.95. Further, the fraction unbound in data set [9] stood at 0.05; in data set [16] it was 0.13. Besides, the Kp in data set [13] was 2.51. Moreover, the Kp at 24 h in data set [14] turned out to be 5.7. In [20], the half-life was 45 min.

For the molecule `COc1cc(CC[C@@H](C)N2Cc3cccc(F)c3C2)ccc1O`, the Activity with N2a worked out at 0.25 µM. The same molecule had a half-life in [20] of 16 min.

Regarding `C[C@@H](CCc1ccc(Cl)c(Cl)c1)NCc1ccc(C(F)(F)F)cc1`, the affinity in data set [3] corresponds to a Ki of 120 nM. Further, in [6], a half-maximal effect (EC50) was put at 1100 nM. Moreover, in the data set on N2a, the Activity was determined as 11.7 µM. Moreover, the half-life in [20] worked out at 53 min.

In data set [6], `C[C@H](CCc1ccc(Cl)c(Cl)c1)NCc1ccc(C(F)(F)F)cc1` returned an EC50 of 4400 nM. Besides, in the data set with N2a, the Activity came to 2 µM. Further, the Kp at 24 h in data set [14] was 8.2. Also, in data set [20], the half-life stood at 33 min.

For `COc1cc(CCC(C)NCc2ccc(C(F)(F)F)cc2)ccc1O` (configuration not stated), the Activity with N2a worked out at 2.2 µM.

Take `C[C@H](CCc1ccc(Cl)cc1)NCc1ccc(C(F)(F)F)cc1`: the EC50 in [6] was determined as 780 nM. The Activity with N2a was found to be 5.7 µM. For the same molecule, the Kp at 24 h in [14] was 2. In addition, in data set [20], the half-life is 27 min.

As for `COc1cc2c(cc1OC)CN([C@H](C)CCc1ccc(Cl)c(Cl)c1)C2`, the affinity in data set [3], expressed as Ki, was 0.44 nM. In data set [6], this molecule yielded an EC50 of 290 nM. Further, the Activity in the data set on N2a is 0.7 µM. Further, the half-life in data set [20] was found to be 61 min.

The molecule `CC(C)Oc1cc(CCC(C)(C)N2Cc3cccc(F)c3C2)ccc1O` came in with a Ki in data set [3] of 11 nM. The molecule further had an EC50 in [6] of 9600 nM. Moreover, the Activity with N2a was 0.25 µM. Besides, in [13], the Kp amounted to 5.64. For the same molecule, the Kp at 24 h in data set [14] amounted to 5.4. Also, the half-life in data set [20] worked out at 4 min.
